Data taken from ChEMBL document CHEMBL3102769, “Synthesis, docking simulation, biological evaluations and 3D-QSAR study of 5-Aryl-6-(4-methylsulfonyl)-3-(metylthio)-1,2,4-triazine as selective cyclooxygenase-2 inhibitors” (Bioorg Med Chem, 2014).

Columns and labels:
[1] = system: Mus musculus; test: Antinociceptive activity in Swiss albino mouse assessed as licking time in secondary inflammatory period at 3 mg/kg, ip administered 30 mins prior to formalin-challenge (reference value: 217 +/- 68.5 seconds); type: functional; conditions: route intraperitoneal
[2] = system: Rattus norvegicus; test: Antiinflammatory activity in Wistar rat assessed as change in carrageenan-induced hind paw thickness at 3 mg/kg, ip administered 30 mins prior to carrageenan-challenge measured after 1 hr (reference value: 1.84 +/- 0.41 mm); type: functional; conditions: route intraperitoneal
[3] = system: Rattus norvegicus; test: Antiinflammatory activity in Wistar rat assessed as change in carrageenan-induced hind paw thickness at 6 mg/kg, ip administered 30 mins prior to carrageenan-challenge measured after 3 hrs (reference value: 1.78 +/- 0.39 mm); type: functional; conditions: route intraperitoneal
[4] = system: Rattus norvegicus; test: Antiinflammatory activity in Wistar rat assessed as change in carrageenan-induced hind paw thickness at 3 mg/kg, ip administered 30 mins prior to carrageenan-challenge measured after 3 hrs (reference value: 1.78 +/- 0.39 mm); type: functional; conditions: route intraperitoneal
[5] = system: Rattus norvegicus; test: Antiinflammatory activity in Wistar rat assessed as change in carrageenan-induced hind paw thickness at 6 mg/kg, ip administered 30 mins prior to carrageenan-challenge measured after 1 hr (reference value: 1.84 +/- 0.41 mm); type: functional; conditions: route intraperitoneal
[6] = system: Mus musculus; test: Antinociceptive activity in Swiss albino mouse assessed as licking time in secondary inflammatory period at 6 mg/kg, ip administered 30 mins prior to formalin-challenge (reference value: 217 +/- 68.5 seconds); type: functional; conditions: route intraperitoneal
[7] = target: T1, Prostaglandin G/H synthase 1 (Ovis aries, UniProt P05979); test: Inhibition of ovine COX1 using arachidonic acid as substrate by chemiluminescence assay
T1 sequence (P05979 whole entry): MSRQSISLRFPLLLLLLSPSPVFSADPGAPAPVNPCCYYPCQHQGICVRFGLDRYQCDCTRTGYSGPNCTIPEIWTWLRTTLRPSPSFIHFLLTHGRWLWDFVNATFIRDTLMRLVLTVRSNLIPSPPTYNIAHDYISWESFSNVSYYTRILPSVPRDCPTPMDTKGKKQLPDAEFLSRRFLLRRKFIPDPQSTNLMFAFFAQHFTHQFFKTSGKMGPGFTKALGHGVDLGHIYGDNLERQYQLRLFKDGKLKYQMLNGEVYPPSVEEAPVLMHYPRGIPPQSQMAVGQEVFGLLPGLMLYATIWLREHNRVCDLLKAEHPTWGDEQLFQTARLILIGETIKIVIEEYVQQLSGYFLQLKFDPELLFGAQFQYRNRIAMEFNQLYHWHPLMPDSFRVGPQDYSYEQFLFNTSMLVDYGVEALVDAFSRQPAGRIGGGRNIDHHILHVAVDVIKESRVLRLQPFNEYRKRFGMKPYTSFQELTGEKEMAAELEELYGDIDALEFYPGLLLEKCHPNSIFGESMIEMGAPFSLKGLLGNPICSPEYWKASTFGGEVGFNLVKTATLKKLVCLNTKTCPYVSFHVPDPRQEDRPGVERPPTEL
How it was run: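 Ovine COX-1 chemiluminescent inhibitor screening kit: heme-catalyzed hydroperoxidase activity generates luminescence with a cyclic naphthalene hydrazide and arachidonic acid substrate. Luminescence serves as the index of catalytic activity. IC50 is the concentration giving 50% inhibition of enzyme activity.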

[8] = system: Rattus norvegicus; test: Antiinflammatory activity in Wistar rat assessed as change in carrageenan-induced hind paw thickness at 3 mg/kg, ip administered 30 mins prior to carrageenan-challenge measured after 2 hrs (reference value: 1.86 +/- 0.38 mm); type: functional; conditions: route intraperitoneal
[9] = system: Rattus norvegicus; test: Antiinflammatory activity in Wistar rat assessed as change in carrageenan-induced hind paw thickness at 6 mg/kg, ip administered 30 mins prior to carrageenan-challenge measured after 2 hrs (reference value: 1.86 +/- 0.38 mm); type: functional; conditions: route intraperitoneal
[10] = system: Mus musculus; test: Antinociceptive activity in Swiss albino mouse assessed as licking time in primary neurogenic period at 6 mg/kg, ip administered 30 mins prior to formalin-challenge (reference value: 80 +/- 19 seconds); type: functional; conditions: route intraperitoneal
[11] = system: Mus musculus; test: Antinociceptive activity in Swiss albino mouse assessed as licking time in primary neurogenic period at 3 mg/kg, ip administered 30 mins prior to formalin-challenge (reference value: 80 +/- 19 seconds); type: functional; conditions: route intraperitoneal
[12] = system: Mus musculus; test: Antinociceptive activity in Swiss albino mouse assessed as licking time in primary neurogenic period at 5 mg/kg, ip administered 30 mins prior to formalin-challenge (reference value: 80 +/- 19 seconds); type: functional; conditions: route intraperitoneal
[13] = system: Rattus norvegicus; test: Antiinflammatory activity in Wistar rat assessed as change in carrageenan-induced hind paw thickness at 5 mg/kg, ip administered 30 mins prior to carrageenan-challenge measured after 3 hrs (reference value: 1.78 +/- 0.39 mm); type: functional; conditions: route intraperitoneal
[14] = system: Mus musculus; test: Antinociceptive activity in Swiss albino mouse assessed as licking time in secondary inflammatory period at 5 mg/kg, ip administered 30 mins prior to formalin-challenge (reference value: 217 +/- 68.5 seconds); type: functional; conditions: route intraperitoneal
[15] = system: Rattus norvegicus; test: Antiinflammatory activity in Wistar rat assessed as change in carrageenan-induced hind paw thickness at 5 mg/kg, ip administered 30 mins prior to carrageenan-challenge measured after 2 hrs (reference value: 1.86 +/- 0.38 mm); type: functional; conditions: route intraperitoneal
[16] = system: Rattus norvegicus; test: Antiinflammatory activity in Wistar rat assessed as change in carrageenan-induced hind paw thickness at 5 mg/kg, ip administered 30 mins prior to carrageenan-challenge measured after 1 hr (reference value: 1.84 +/- 0.41 mm); type: functional; conditions: route intraperitoneal

| Structure (SMILES) | Time [1] [s] | Activity [2] [mm] | Activity [3] [mm] | Activity [4] [mm] | Activity [5] [mm] | Time [6] [s] | IC50 [7] [µM] | Activity [8] [mm] | Activity [9] [mm] | Time [10] [s] | Time [11] [s] | Time [12] [s] | Activity [13] [mm] | Time [14] [s] | Activity [15] [mm] | Activity [16] [mm] |
| --- | --- | --- | --- | --- | --- | --- | --- | --- | --- | --- | --- | --- | --- | --- | --- | --- |
| COc1ccc(-c2nc(SC)nnc2-c2ccc(S(C)(=O)=O)cc2)cc1 | 227 | 0.96 | 0.3 | 0.64 | 0.58 | 118 | 50.1 | 0.72 | 0.43 | 49 | 46 | – | – | – | – | – |
| CSc1nnc(-c2ccc(S(C)(=O)=O)cc2)c(-c2ccc(Cl)cc2)n1 | 85 | 1 | 0.41 | 0.54 | 0.89 | 140 | 39.5 | 0.71 | 0.58 | 37 | 30 | – | – | – | – | – |
| CSc1nnc(-c2ccc(S(C)(=O)=O)cc2)c(-c2ccc(F)cc2)n1 | 127 | 1.24 | 0.34 | 0.97 | 0.75 | 152 | 51.6 | 1.16 | 0.56 | 34 | 52 | – | – | – | – | – |
| CSc1nnc(-c2ccc(S(C)(=O)=O)cc2)c(-c2ccc(C)cc2)n1 | 175 | 0.87 | 0.67 | 0.55 | 0.98 | 139 | 52.4 | 0.68 | 0.8 | 61 | 49 | – | – | – | – | – |
| CSc1nnc(-c2ccc(S(C)(=O)=O)cc2)c(-c2ccccc2)n1 | 133 | 1.45 | 0.83 | 1.19 | 1.09 | 155 | 54.4 | 1.77 | 0.94 | 58 | 57 | – | – | – | – | – |
| COc1ccc2c(c1)c(CC(=O)O)c(C)n2C(=O)c1ccc(Cl)cc1 [INDOMETHACIN] | – | – | – | – | – | – | – | – | – | – | – | 45 | 0.57 | 127 | 0.81 | 1.05 |
